ChEMBL document CHEMBL1129645, “A novel series of [2-[methyl(2-phenethyl)amino]-2-oxoethyl] benzene-containing leukotriene B4 antagonists: initial structure-activity relationships” (J Med Chem, 1996)

Tests used:
[1] = target: Leukotriene B4 receptor (Cavia porcellus); test: Binding affinity for Leukotriene B4 receptor of guinea pig spleen membranes
[2] = target: T1, Leukotriene B4 receptor 1 (Homo sapiens, UniProt Q15722); test: Compound tested for binding affinity against Leukotriene B4 receptor using radioligand binding assay from Human PMN cells at a concentration of 300 nM.; type: cell-based
T1 sequence (Q15722 whole entry): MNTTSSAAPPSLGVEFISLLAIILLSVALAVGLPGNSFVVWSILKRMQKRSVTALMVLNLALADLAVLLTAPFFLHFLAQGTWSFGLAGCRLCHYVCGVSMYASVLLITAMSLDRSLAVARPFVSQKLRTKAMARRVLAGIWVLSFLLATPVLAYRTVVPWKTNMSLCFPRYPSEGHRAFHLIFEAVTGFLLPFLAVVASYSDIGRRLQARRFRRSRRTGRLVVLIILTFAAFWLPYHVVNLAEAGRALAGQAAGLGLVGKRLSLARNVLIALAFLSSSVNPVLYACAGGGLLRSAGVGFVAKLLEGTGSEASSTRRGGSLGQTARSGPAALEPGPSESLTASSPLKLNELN
How it was run: (§1)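 Human PMNs from acid-citrate-dextrose blood, used within 2 h, isolated by dextran sedimentation and Histopaque 1077 with hypotonic erythrocyte lysis. Cells were resuspended in Hanks/5 mM HEPES pH 7.4/1% ovalbumin. Compound in DMSO, 0.5 nM [3H]LTB4 and 3 × 10^6 PMN/mL were incubated 20 min at 4 °C, then GF/B filtered and scintillation counted. Nonspecific binding was defined with 1 µM LTB4. Read-out was % inhibition or IC50.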

[3] = test system: Leukotriene B4 receptor (Cavia porcellus); test: Compound tested for binding affinity against Leukotriene B4 receptor using radioligand binding assay from guinea pig spleen membranes at a concentration of 300 nM.; settings: Membrane
[4] = target: T1, Leukotriene B4 receptor 1; test: (§2) Compound tested for binding affinity against Leukotriene B4 receptor using radioligand binding assay from Human PMN cells; type: cell-based
How it was run: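 Cells were resuspended in Hanks/5 mM HEPES pH 7.4/1% ovalbumin. Compound in DMSO, 0.5 nM [3H]LTB4 and 3 × 10^6 PMN/mL were incubated 20 min at 4 °C, then GF/B filtered and scintillation counted. Nonspecific binding was defined with 1 µM LTB4. Read-out was % inhibition or IC50.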

[5] = target: T1, Leukotriene B4 receptor 1; test: as §2; type: cell-based; remark: listed apart in the source
How it was run: as §1

Compound	IC50 [1] [nM]	I [2] [%]	other results
CN(CCc1ccccc1)C(=O)Cc1cccc(OCc2ccccc2)c1	225		
C/C(=C\C(=O)O)c1cc(CC(=O)N(C)CCc2ccccc2)cc(OCc2ccccc2)c1	143	29	
CN(CCc1ccccc1)C(=O)Cc1cc(CC(=O)O)cc(OCc2ccccc2)c1	200		
CN(CCc1ccccc1)C(=O)Cc1ccc(OCc2ccccc2)cc1	65.6		IC50 [4]: 900 nM
CN(CCc1ccccc1)C(=O)Cc1cc(OCC(=O)O)cc(OCc2ccccc2)c1	53.3		

Continued, in another order:

IC50 [1] [nM]	I [2] [%]	Compound	other results
65		C/C(=C\c1cc(CC(=O)N(C)CCc2ccccc2)ccc1-c1ccccc1)C(=O)O	
	18	CN(CCc1ccccc1)C(=O)Cc1ccc(-c2ccccc2)c(CO)c1	
2.27	27	CN(CCc1ccccc1)C(=O)Cc1ccc(OCc2ccccc2)c(/C=C/C(=O)O)c1	
	0	COC(=O)c1cc(CC(=O)N(C)CCc2ccccc2)ccc1-c1ccccc1	I [3]: 37%
1200	16	CN(CCc1ccccc1)C(=O)Cc1cc(CC(=O)O)cc(OC/C=C/c2ccccc2)c1	
44.6		CN(CCc1ccccc1)C(=O)Cc1ccc(-c2ccccc2)c(/C=C/C(=O)O)c1	IC50 [5]: 200 nM
250	28	CN(CCc1ccccc1)C(=O)Cc1cc(OCc2ccccc2)ccc1C(=O)O	
27		CN(CCc1ccccc1)C(=O)Cc1ccc(-c2ccccc2)c(C(=O)O)c1	
